Legend:
Pontederia vaginalis [1] = test: Post-emergence herbicidal activity against three-leaf stage Monochoria vaginalis under green-house condition by water injection treatment method; assay type: functional
Procedure, shortened: (§1)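 Greenhouse paddy test. Seed was sown on saturated Metro Mix, covered with about 0.5 cm mix and held 48 h dark at 30 °C, 95% RH; about 15 d from seed soaking to treatment. Treatment solution was injected into the water. Rates were set per pot surface area, with serial rates made by halving the volume delivered. Held at 16 h day length, 29 °C.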

Echinochloa crus-galli [2] = test: Post-emergence herbicidal activity against 3-4-leaf stage Echinochloa crus-galli (barnyard grass) under field condition by foliar application method; assay type: functional
Oryza sativa [3] = test: Phytotoxicity against three to four-leaf stage japonica Oryza sativa (rice) under field condition by foliar application method; assay type: organism-based; settings: in vivo
[4] = system: Schoenoplectiella juncoides; test: Post-emergence herbicidal activity against two to three-leaf stage Schoenoplectiella juncoides under field condition by foliar application method; assay type: functional
Echinochloa crus-galli [5] = test: Post-emergence herbicidal activity against 2-3-leaf stage Echinochloa crus-galli (barnyard grass) under field condition by foliar application method; assay type: functional
Oryza sativa [6] = test: Phytotoxicity against two to three-leaf stage indica Oryza sativa (rice) under field condition by foliar application method; assay type: organism-based; settings: in vivo
[7] = system: Schoenoplectiella juncoides; test: Post-emergence herbicidal activity against three-leaf stage Schoenoplectiella juncoides under field condition by water injection treatment method; assay type: functional
Procedure, shortened: (§2)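 Field trials: water-injected treatment applied to transplanted japonica rice and to weeds at the three-leaf stage, under rice-growing conditions in several countries.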

Pontederia vaginalis [8] = test: Post-emergence herbicidal activity against three-leaf stage Monochoria vaginalis under field condition by water injection treatment method; assay type: functional; procedure, shortened: as §2
Oryza sativa [9] = test: Phytotoxicity against three-leaf stage Oryza sativa (rice) under field condition by water injection treatment method; assay type: organism-based; procedure, shortened: as §2
Echinochloa crus-galli [10] = test: Post-emergence herbicidal activity against three-leaf stage Echinochloa crus-galli (barnyard grass) under field condition by water injection treatment method; assay type: functional; procedure, shortened: as §2
Cyperus difformis = test: Post-emergence herbicidal activity against three-leaf stage Cyperus difformis under green-house condition by water injection treatment method; assay type: functional; procedure, shortened: as §1
[11] = system: Schoenoplectiella juncoides; test: Post-emergence herbicidal activity against three-leaf stage Schoenoplectiella juncoides under green-house condition by water injection treatment method; assay type: functional; procedure, shortened: as §1
Echinochloa crus-galli [12] = test: Post-emergence herbicidal activity against three-leaf stage Echinochloa crus-galli (barnyard grass) under green-house condition by water injection treatment method; assay type: functional; procedure, shortened: as §1
Oryza sativa [13] = test: Phytotoxicity against three-leaf stage Oryza sativa (rice) under green-house condition by water injection treatment method; assay type: organism-based; procedure, shortened: as §1
Sesbania herbacea = test: Post-emergence herbicidal activity against three to four-leaf stage Sesbania herbacea under field condition by foliar application method; assay type: functional
Ipomoea hederacea = test: Post-emergence herbicidal activity against Ipomoea hederacea (ivy-leaved morning glory) compound treated as foliar application measured after 2 weeks; assay type: functional
Procedure, shortened: (§3)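 Greenhouse post-emergence foliar screen in 64 cm² pots. Seed treatments were used on some species to aid germination. Plants were grown 7–21 days at 23–29 °C day/22–28 °C night under a 15 h photoperiod. Sprayed at 2–12 cm height and the 1–4 true leaf stage.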

Veronica hederifolia = test: Post-emergence herbicidal activity against Veronica hederifolia compound treated as foliar application measured after 2 weeks; assay type: functional; procedure, shortened: as §3
Abutilon theophrasti = test: Post-emergence herbicidal activity against Abutilon theophrasti (velvetleaf) compound treated as foliar application measured after 2 weeks; assay type: functional; procedure, shortened: as §3
Amaranthus retroflexus = test: Post-emergence herbicidal activity against Amaranthus retroflexus compound treated as foliar application measured after 2 weeks; assay type: functional; procedure, shortened: as §3
Ipomoea = test: Post-emergence herbicidal activity against Ipomoea spp. compound treated as foliar application measured after 2 weeks; assay type: functional; procedure, shortened: as §3
Helianthus = test: Post-emergence herbicidal activity against Helianthus spp. compound treated as foliar application measured after 2 weeks; assay type: functional; procedure, shortened: as §3
Chenopodium album = test: Post-emergence herbicidal activity against Chenopodium album compound treated as foliar application measured after 2 weeks; assay type: functional; procedure, shortened: as §3
Datura stramonium = test: Post-emergence herbicidal activity against Datura stramonium compound treated as foliar application measured after 2 weeks; assay type: functional; procedure, shortened: as §3
Xanthium strumarium = test: Post-emergence herbicidal activity against Xanthium strumarium (cocklebur) compound treated as foliar application measured after 2 weeks; assay type: functional; procedure, shortened: as §3
Avena fatua = test: Post-emergence herbicidal activity against Avena fatua compound treated as foliar application measured after 2 weeks; assay type: functional; procedure, shortened: as §3
Oryza sativa [14] = test: Phytotoxicity against Oryza sativa (rice); assay type: organism-based; settings: in vivo
Digitaria sanguinalis = test: Post-emergence herbicidal activity against Digitaria sanguinalis (hairy crabgrass) compound treated as foliar application measured after 2 weeks; assay type: functional; procedure, shortened: as §3
Sorghum halepense = test: Post-emergence herbicidal activity against Sorghum halepense (Johnson grass) compound treated as foliar application measured after 2 weeks; assay type: functional; procedure, shortened: as §3
Setaria faberi = test: Post-emergence herbicidal activity against Setaria faberi (Giant Foxtail) compound treated as foliar application measured after 2 weeks; assay type: functional; procedure, shortened: as §3
Echinochloa crus-galli [15] = test: Post-emergence herbicidal activity against Echinochloa crus-galli (barnyard grass) compound treated as foliar application measured after 2 weeks; assay type: functional; procedure, shortened: as §3
Alopecurus = test: Post-emergence herbicidal activity against Alopecurus spp. compound treated as foliar application measured after 2 weeks; assay type: functional; procedure, shortened: as §3
Fallopia convolvulus = test: Post-emergence herbicidal activity against Fallopia convolvulus compound treated as foliar application measured after 2 weeks; assay type: functional; procedure, shortened: as §3
Stellaria media = test: Post-emergence herbicidal activity against Stellaria media compound treated as foliar application measured after 2 weeks; assay type: functional; procedure, shortened: as §3

SMILES | GR80 (Pontederia vaginalis [1]) | GR80 (Echinochloa crus-galli [2]) | GR10 (Oryza sativa [3]) | GR80 [4] | GR80 (Echinochloa crus-galli [5]) | GR10 (Oryza sativa [6]) | GR80 [7] | GR80 (Pontederia vaginalis [8]) | GR10 (Oryza sativa [9]) | GR80 (Echinochloa crus-galli [10]) | GR80 (Cyperus difformis) | GR80 [11] | GR80 (Echinochloa crus-galli [12]) | GR20 (Oryza sativa [13]) | GR80 (Sesbania herbacea) | further results
COc1cnc(OC)n2nc(NS(=O)(=O)c3c(OCC(F)F)cccc3C(F)(F)F)nc12 [PENOXSULAM] | <2 gAi/ha | 9 gAi/ha | 65 gAi/ha | 6 gAi/ha | 7 gAi/ha | > 70 gAi/ha | 9 gAi/ha | 6 gAi/ha | 35 gAi/ha | 26 gAi/ha | 14 gAi/ha | 12 gAi/ha | 12 gAi/ha | 75 gAi/ha | 7 gAi/ha | –
COc1cnc(OC)n2nc(NS(=O)(=O)c3c(OC(CF)CF)cccc3C(F)(F)F)nc12 | 1 gAi/ha | – | – | 20 gAi/ha | 15 gAi/ha | > 70 gAi/ha | 15 gAi/ha | 12 gAi/ha | 70 gAi/ha | 35 gAi/ha | 31 gAi/ha | 9 gAi/ha | 14 gAi/ha | 140 gAi/ha | – | –
COc1cnc(OC)n2nc(NS(=O)(=O)c3c(OCCF)cccc3C(F)(F)F)nc12 | 5.2 gAi/ha | 12 gAi/ha | 12 gAi/ha | 4 gAi/ha | 5 gAi/ha | > 70 gAi/ha | 5 gAi/ha | 4.4 gAi/ha | 8 gAi/ha | 19 gAi/ha | 8 gAi/ha | 9 gAi/ha | 10 gAi/ha | 14 gAi/ha | 10 gAi/ha | GR80 (Ipomoea hederacea): 6 ppm; GR80 (Veronica hederifolia): 6 ppm; GR80 (Abutilon theophrasti): 6 ppm; GR80 (Amaranthus retroflexus): 6 ppm; GR80 (Ipomoea): 6 ppm; GR80 (Helianthus): 6 ppm; GR80 (Chenopodium album): 6 ppm; GR80 (Datura stramonium): 6 ppm; GR80 (Xanthium strumarium): 6 ppm; GR80 (Avena fatua): 66 ppm; GR20 (Oryza sativa [14]): 250 ppm; GR80 (Digitaria sanguinalis): 66 ppm; GR80 (Sorghum halepense): 66 ppm; GR80 (Setaria faberi): 66 ppm; GR80 (Echinochloa crus-galli [15]): 1 ppm; GR80 (Alopecurus): 66 ppm; GR80 (Fallopia convolvulus): 6 ppm; GR80 (Stellaria media): 6 ppm

Source: ChEMBL document CHEMBL3046654, “Penoxsulam--structure-activity relationships of triazolopyrimidine sulfonamides” (Bioorg Med Chem, 2009)
